A selection: hits, their analogues and other compounds. The true share with any hit is near 5.8%.
IDH1 R132H inh = inhibitors of IDH1 R132H reductase, primary screen, biochemical, plate reader, single point; Isocitrate dehydrogenase [NADP] cytoplasmic (Homo sapiens), O75874; diaphorase/resazurin fluorescence, 60 min; inhibition, % at 10 µM; 70,000 compounds, 0.18% hits; in the data active means inhibition above about 34%; inconclusive means no clear call, values can overlap the other calls; inactive means below about 11%
T cruzi growth-1 = T. cruzi intracellular proliferation inhibitors, primary screen, cell-based, beta-gal Tulahuen parasites, NIH3T3 host, luminescence; T. cruzi beta-gal in NIH3T3, GalScreen luminescence, 90 h; inhibition, % at 8.34 µM; 77,000 compounds, 5.9% hits;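 active means mean inhibition above about 93%, with at least 55% of replicates each passing it, limit read from the data, passing the limit was not always enough; inconclusive means only one of those two conditions holds; inactive means neither condition holds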
Pf Dd2 growth = P. falciparum Dd2 growth inhibitors, primary screen, SYBR Green fluorescence, single dose replicates; 72 h; stronger effect = lower value; activity change, % at 10 µM; 94,000 compounds, 2.3% hits; in the data active means activity change below about -80%; inconclusive means no clear call, values can overlap the other calls
GASC1 inh = inhibitors of GASC-1 (KDM4C) histone demethylase, primary screen, biochemical, single concentration HTS | Lysine-specific demethylase 4C (Homo sapiens), Q9H3R0 | GST-KDM4C 2-372, H3K9me3 peptide, LANCE TR-FRET | inhibition, % at 12.5 µM | 96,000 compounds, 0.15% hits;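 active means mean replicate inhibition above about 25%, with at least 55% of replicates also reaching it, limit read from the data, passing the limit was not always enough; inconclusive means only one of those two conditions met; inactive means neither condition met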
Target sequence (Q9H3R0 2-372 limits assumed): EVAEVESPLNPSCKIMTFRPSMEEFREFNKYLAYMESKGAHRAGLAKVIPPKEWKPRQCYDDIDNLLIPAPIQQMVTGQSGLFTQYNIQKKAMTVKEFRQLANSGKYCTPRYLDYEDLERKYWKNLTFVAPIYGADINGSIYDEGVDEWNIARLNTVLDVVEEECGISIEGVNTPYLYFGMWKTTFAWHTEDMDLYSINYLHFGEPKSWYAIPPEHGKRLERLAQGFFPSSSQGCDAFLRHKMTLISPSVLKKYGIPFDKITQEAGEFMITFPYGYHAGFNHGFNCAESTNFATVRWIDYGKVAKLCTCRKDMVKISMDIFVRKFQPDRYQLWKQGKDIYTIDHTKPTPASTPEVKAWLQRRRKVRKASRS
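material = GST-tagged GASC-1 (JMJD2C) catalytic fragment, aa 2-372 | amount = enzyme final amount 10 nM | medium = HEPES buffer, pH 7.5, plus ascorbate | also added = H3K9me3 peptide substrate, Fe(II), 2-oxoglutarate | dosing = single dose | times = 30 min demethylation and 1 h detection at room temperature | detection = LANCE TR-FRET | read-out basis = Fall in 671/618 emission ratio as inhibition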
T cruzi growth-2 = T. cruzi intracellular proliferation inhibitors, confirmation, cell-based, NIH3T3 host, beta-gal parasite, luminescence, cherry-pick. inhibition, % at 8.35 µM. shares compounds with T cruzi growth-1. 5,600 compounds, 72% hits. T. cruzi beta-gal in NIH3T3, GalScreen luminescence, 90 h;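 active means mean replicate inhibition above about 95% and at least 55% of replicates individually reaching it, limit read from the data; inconclusive means only one of the two criteria is met; inactive means neither criterion is met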
T cruzi growth-3 = inhibitors of intracellular T. cruzi replication, confirmation, NIH3T3 host cells, beta-gal parasites, cherry-pick, set 2. shares compounds with T cruzi growth-1. T. cruzi beta-gal in NIH3T3, GalScreen luminescence, 90 h. inhibition, % at 2.09 µM. 5,600 compounds, 21% hits. AID 651740, 2012;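 active means mean inhibition above about 95%, with at least 55% of replicates also reaching it, limit read from the data; inconclusive means meets just one of the two conditions; inactive means meets neither condition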
NIH3T3 tox = cytotoxicity in mouse NIH/3T3 fibroblasts, confirmation, cytotoxicity control for T. cruzi proliferation inhibitor project, cell-based, cherry-pick, single point | AID 651742, 2012 | 5,600 compounds, 14% hits | shares compounds with T cruzi growth-1 | cytotoxicity (signal decrease), % at 8.35 µM | NIH/3T3 viability, CellTiter-Glo ATP luminescence, 90 h;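 active means mean signal decrease across replicates above about 35% based on untreated-well scatter, with enough replicates individually passing, limit read from the data; inconclusive means no rule stated though some were filed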
3T3 cytotox 2 = NIH/3T3 fibroblast cytotoxicity, confirmation, cytotoxicity control, cell-based, cherry-pick, single point, set 2; shares compounds with T cruzi growth-1; NIH/3T3 viability, CellTiter-Glo ATP luminescence, 90 h; inhibition, % at 24.9 µM; 5,600 compounds, 56% hits; AID 651744, 2012;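 active means mean loss of cell viability signal at or above a set limit, and enough replicates individually reaching it; inconclusive means meets only the mean limit or only the replicate share; inactive means meets neither condition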
Large screens that a line does not name were inactive (follow-up assays come after a bar, where shown).

O=C(C[C@H]1C[C@@H]2c3cc(NC(=O)c4ccc5c(c4)OCO5)ccc3O[C@@H]2[C@H](CO)O1)NCc1ccc(Oc2ccccc2)cc1	T cruzi growth-1 177 | T cruzi growth-2 99 | T cruzi growth-3 inactive | NIH3T3 tox inactive | 3T3 cytotox 2 45
COc1cccc(S(=O)(=O)N(C)C[C@@H]2Oc3ncc(C#CCC(C)C)cc3C(=O)N([C@H](C)CO)C[C@@H]2C)c1	none (no result: IDH1 R132H inh)
O=S(=O)(Nc1ccc(Cl)cn1)c1cccc(S(=O)(=O)c2ccccc2)c1	none (no result: T cruzi growth-1, Pf Dd2 growth, GASC1 inh)
COc1cccc(S(=O)(=O)N(C)C[C@H]2Oc3ncc(C#CC(C)C)cc3C(=O)N([C@H](C)CO)C[C@@H]2C)c1	none
COc1ccccc1C#Cc1ccc([C@H]2[C@H]3CN(C(=O)C4CCCC4)CCCCN3[C@H]2CO)cc1	T cruzi growth-1 114 (no result: IDH1 R132H inh, GASC1 inh) | T cruzi growth-2 inactive | T cruzi growth-3 inactive | NIH3T3 tox inactive | 3T3 cytotox 2 54
CCCC#Cc1ccc2c(c1)O[C@H](CN(C)C(=O)Nc1ccc(OC)cc1)[C@@H](C)CN([C@@H](C)CO)S2(=O)=O	T cruzi growth-1 112.6 | T cruzi growth-2 112.3 | T cruzi growth-3 inactive | NIH3T3 tox inactive | 3T3 cytotox 2 inactive
O=C(CC1CC1)N1CC[C@@H]2[C@@H](CO)Nc3ccc(-c4ccc(F)cc4)cc3[C@@H]21	T cruzi growth-1 inconclusive (no result: IDH1 R132H inh) | T cruzi growth-2 103.9 | T cruzi growth-3 inactive | NIH3T3 tox inactive | 3T3 cytotox 2 inactive
COc1ccc(S(=O)(=O)N2C[C@@H](O)COC[C@H]3O[C@H](CC(=O)NCc4ccc(Cl)c(Cl)c4)CC[C@@H]32)cc1	T cruzi growth-1 129.0 (no result: IDH1 R132H inh) | T cruzi growth-2 inactive | T cruzi growth-3 inactive | NIH3T3 tox inactive | 3T3 cytotox 2 43.0
Cc1ccc(S(=O)(=O)N(C)C[C@H]2OCc3ccccc3-c3c(n(C)c4ccccc34)C(=O)N([C@H](C)CO)C[C@H]2C)cc1	none
O=C(C[C@@H]1CC[C@@H]2[C@H](COC[C@@H](O)CN2C(=O)Nc2ccc(Cl)c(Cl)c2)O1)NCc1ccncc1	T cruzi growth-1 127.2 (no result: IDH1 R132H inh) | T cruzi growth-2 inactive | T cruzi growth-3 inactive | NIH3T3 tox inactive | 3T3 cytotox 2 inconclusive
C[C@H]1CCCCO[C@H](CN(C)S(=O)(=O)c2ccc(Cl)cc2)[C@@H](C)CN([C@@H](C)CO)C(=O)c2cc(NS(=O)(=O)c3ccc(F)cc3)ccc2O1	T cruzi growth-1 103 | T cruzi growth-2 inconclusive | T cruzi growth-3 110 | NIH3T3 tox inactive | 3T3 cytotox 2 inactive
COc1ccc(Cl)cc1NC(=O)C(C)n1nc(C)c([N+](=O)[O-])c1C (centres undefined)	none (no result: T cruzi growth-1, Pf Dd2 growth, GASC1 inh)
CCCC#Cc1ccc2c(c1)O[C@H](CN(C)S(C)(=O)=O)[C@@H](C)CN([C@@H](C)CO)S2(=O)=O	none
O=C(NC[C@@H]1[C@H](c2ccccc2)[C@H](CO)N1C(=O)Cc1cccnc1)C1CC1	none (no result: IDH1 R132H inh)
C[C@@H]1CN([C@@H](C)CO)S(=O)(=O)c2ccc(-c3ccccc3)cc2O[C@@H]1CN(C)C(=O)C1CCCCC1	T cruzi growth-1 97.1 (no result: IDH1 R132H inh) | T cruzi growth-2 102.8 | T cruzi growth-3 inactive | NIH3T3 tox inactive | 3T3 cytotox 2 80.1
Cc1ccc(S(=O)(=O)Nc2ccc3c(c2)C(=O)N([C@@H](C)CO)C[C@H](C)[C@@H](CN(C)S(=O)(=O)c2ccc(F)cc2)OCCCC[C@H](C)O3)cc1	none (no result: T cruzi growth-1)
O=C(Nc1ccc(Cl)cc1)N1C[C@H]2[C@@H](c3ccccc31)[C@@H](CO)N2CC1CCCC1	T cruzi growth-1 108.1 (no result: IDH1 R132H inh) | T cruzi growth-2 99.3 | T cruzi growth-3 inactive | NIH3T3 tox inactive | 3T3 cytotox 2 50.1
Cc1noc(C)c1S(=O)(=O)N(C)C[C@H]1Oc2c(NC(=O)C3CCCCC3)cccc2C(=O)N([C@H](C)CO)C[C@H]1C	none
CO[C@@H]1CN(C)C(=O)c2ccc(NS(=O)(=O)c3ccc(Oc4ccccc4)cc3)cc2OC[C@H](C)NC[C@H]1C	none
O=C(Nc1ccccc1)N1C[C@@H]2[C@H](c3ccccc31)[C@@H](CO)N2CC1CCCC1	none (no result: IDH1 R132H inh)
CN(C)C(=N)N=C(N)N	none (no result: T cruzi growth-1, Pf Dd2 growth, GASC1 inh)
COc1ccc(S(=O)(=O)N2CCCCN3[C@H](C2)[C@H](c2ccc(C4=CCCCC4)cc2)[C@@H]3CO)cc1	T cruzi growth-1 116.9 (no result: IDH1 R132H inh, GASC1 inh) | T cruzi growth-2 inconclusive | T cruzi growth-3 inactive | NIH3T3 tox inactive | 3T3 cytotox 2 26.8
COc1ccc(-c2ccccc2[C@H]2[C@@H](C#N)N(C(=O)C3CCC3)[C@H]2CO)cc1	none (no result: IDH1 R132H inh, T cruzi growth-1)
CNC[C@@H]1Oc2c(NC(=O)c3ccc(-c4nccs4)cc3)cccc2C(=O)N([C@H](C)CO)C[C@@H]1C	none
CCS(=O)(=O)Nc1ccc2c(c1)C(=O)N(C)C[C@H](OC)[C@@H](C)CN(CCC(F)(F)F)[C@H](C)CO2	none (no result: IDH1 R132H inh, T cruzi growth-1)
COC(=O)C[C@@H]1CC[C@@H]2[C@H](COc3ccc(NS(=O)(=O)c4ccc(C)cc4)cc3C(=O)N2C)O1	T cruzi growth-1 107 (no result: IDH1 R132H inh) | T cruzi growth-2 100 | T cruzi growth-3 inactive | NIH3T3 tox inactive | 3T3 cytotox 2 inactive
O=C(CN1CCOCC1)N1CCCCN2[C@H](CO)[C@@H](c3ccc(-c4ccccc4)cc3)[C@H]2C1	none (no result: IDH1 R132H inh)
